procasp7 counter: counter-screen for procaspase-3 activators: activators of human procaspase-7. P55210. recombinant procaspase-7, Ac-DEVD-pNA absorbance 405 nm; D23A/D198A/D206A triple mutant, cannot self-cleave; scale: DMSO 0, 5 µM enzyme 100. activation, % at 8.5 µM. actives 0.093% (n = 330,000);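 active means percent activation above the screen-wide mean plus 3 SD, cut at about 25% in these data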
Target sequence (P55210 whole entry D23A/D198A/D206A): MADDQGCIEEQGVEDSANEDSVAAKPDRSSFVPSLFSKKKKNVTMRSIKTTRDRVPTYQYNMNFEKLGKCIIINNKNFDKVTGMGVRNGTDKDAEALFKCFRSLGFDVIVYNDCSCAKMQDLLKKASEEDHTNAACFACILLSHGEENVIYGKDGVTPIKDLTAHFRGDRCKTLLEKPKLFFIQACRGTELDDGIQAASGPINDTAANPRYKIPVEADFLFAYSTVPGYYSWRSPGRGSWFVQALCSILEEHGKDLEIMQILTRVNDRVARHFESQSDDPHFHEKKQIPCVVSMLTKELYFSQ
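Assay system – Uncleavable procaspase-7 mutant enzyme · Quantity – 2 µM procaspase-7 mutant as dispensed · Times – 1 h preincubation, 2 h reaction · Dosing – single nominal 8.5 µM compound dose, 0.8% DMSO final · Buffer or medium – Zinc-free 50 mM HEPES buffer, pH 7.4, with NaCl and Triton X-100 · Detection – Epi-absorbance of released pNA at 405 nm, two timepoints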
GSTO1 counter: blocks human GSTO1 in RBBP9 counter-screen; P78417; recombinant GSTO1, activity-based probe fluorescence polarization; inhibition, % at 5.96 µM; actives 1.1% (n = 300,000); AID 1974;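 active means inhibition above the campaign mean inhibition plus 3 SD, cut at about 35% in these data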;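 further: 0% = GSTO1-1 with DMSO and 100% = wells lacking GSTO1-1 enzyme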
proCasp3 act: activators of human procaspase-3. recombinant procaspase-3 D3A, Ac-DEVD-pNA absorbance 405 nm. activation, % at 8.5 µM. actives 0.11% (n = 330,000). AID 463141;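 active means activation above the mean of all tested compounds plus 3 SD, cut at about 21% in these data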;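 further: 0% = DMSO alone and 100% = DMSO wells spiked with extra 5 µM PC-3 D3A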
Target sequence (P42574 whole entry D9A/D28A/D175A): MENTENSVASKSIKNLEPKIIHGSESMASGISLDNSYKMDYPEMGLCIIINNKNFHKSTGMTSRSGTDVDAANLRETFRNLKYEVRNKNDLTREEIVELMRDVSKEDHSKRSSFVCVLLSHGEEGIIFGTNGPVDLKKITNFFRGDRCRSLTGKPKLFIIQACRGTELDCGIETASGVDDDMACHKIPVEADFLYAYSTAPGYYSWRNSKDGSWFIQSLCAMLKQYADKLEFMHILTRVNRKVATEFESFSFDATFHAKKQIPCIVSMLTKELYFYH
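Assay system – Procaspase-3 D3A mutant · Benchmarks – DMSO low control, extra-enzyme high control · Technique – 405 nm absorbance of p-nitroaniline, reads at 0 and 120 min · Doses – 8.5 µM nominal · Measure – % activation between DMSO and enzyme-spiked controls · Also added – Ac-DEVD-pNA chromogenic peptide substrate · Schedule – 1 h compound preincubation, 2 h substrate hydrolysis at 25 °C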
ZTA counter: ZTA (EBV) inhibition in EBNA-1 counter-screen. P03206. ZTA-DNA binding, fluorescence polarization. inhibition, % at 11 µM. actives 0.15% (n = 320,000). AID 2234; in the data active means inhibition above about 33%
EBNA-1 inh: blocks EBNA-1 binding to DNA; EBNA-1 DNA binding, fluorescence polarization; inhibition, % at 14.8 µM; actives 0.34% (n = 300,000); in the data active means inhibition above about 28%
Apaf-1 inh: inhibitors of human Apaf-1 apoptosome; O14727; reconstituted apoptosome caspase-3 activity, DEVD-Rh110 fluorescence; inhibition, % at 20 µM; actives 0.71% (n = 330,000); AID 489030; active means inhibition of at least 40% at 20 µM;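 further: plate controls were DMSO wells for no effect and DEVD-CHO caspase inhibitor wells for full effect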
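Material: biochemical Apaf-1 apoptosome reconstitution. Medium: Hepes buffer, pH 7.5. Also added: cytochrome c activation, bis-DEVD rhodamine 110 substrate. Timing: 30 min compound preincubation, 50 min activation, room temperature. Measured by: rhodamine 110 fluorescence at Ex 480/Em 540 nm.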
Apaf-1 inh conf: confirmation of Apaf-1 inhibitors. AID 504614. actives 25% (n = 1,800). inhibition, % at 20 µM. reconstituted apoptosome, caspase-3 DEVD-Rh110 fluorescence. shares compounds with Apaf-1 inh;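 active means mean inhibition of at least 40% at 20 µM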;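 further: plate controls were DMSO wells for no effect and DEVD-CHO caspase inhibitor control wells for full effect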
Rh110 quench: counter-screen for Apaf-1 inhibitors: fluorescence interference | AID 504615 | 1,800 tested, under 10 active | Rh110 fluorescence interference, quenched caspase reaction | activation (fluorescence interference), % at 20 µM | shares compounds with Apaf-1 inh;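 active means signal rise of 40% or more at 20 µM, treated as a fluorescence artifact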
Apaf1 inh interf: Apaf-1 inhibitor counter-screen fluorescence artifact; shares compounds with Apaf-1 inh; fluorescence interference counterscreen, Apaf-1 assay format; IC50, µM; 460 tested, under 10 active; call rule not given here
* = called active by the depositor; x = no result shown. Most compounds without a hit are left out; they make up all but 1.8% or so of the library.

SMILES	procasp7 counter	GSTO1 counter	proCasp3 act	ZTA counter	EBNA-1 inh	Apaf-1 inh	Apaf-1 inh conf	Rh110 quench	others
O=C(COn1nnc2ccc(S(=O)(=O)N3CCOCC3)cc21)NCCc1ccccc1	11	5	1	-17	-8	1	x	x
COC(=O)C1=C(C)N(Cc2ccccc2)C(=NCc2ccccc2)N[C@H]1c1ccccc1	-2	x	4	x	x	47*	13	18
COc1ccc(OC)c(C2C(C(=O)Nc3nc4ccccc4s3)=C(C)NC3=C2C(=O)CCC3)c1 (configuration not stated)	-4	-13	-3	-3	-4	7	x	x
O=C1c2ccc(Oc3cccc([N+](=O)[O-])c3)cc2C(=O)N1c1ccccn1	-4	-1	0	-9	-2	2	x	x
CC(=O)c1ccc(S(=O)(=O)Nc2ccccc2C(=O)NC2CC2)cc1	8	x	8	9	x	-6	x	x
COc1ccc(NC2=NC(=S)N(c3ccccc3C)C23CCCCC3)cc1	-2	6	1	-3	0	17	x	x
C#CCOCCOCCOCCNc1nc(N2CCN(C(=O)CCCCCCCCCCNC(=O)[C@@H](CCSC)n3cc(CCO)nn3)CC2)nc(N2CCN(C(=O)CCCCCCCCCCNC(=O)[C@H](CO)n3cc(CCCCCN)nn3)CC2)n1	-9	-4	-5	4	-6	71*	40*	2	Apaf1 inh interf=>100
Cc1cc(N2CCCC2)ccc1NC(=O)COc1ccccc1	x	x	x	x	x	52*	19	-2
CN(C)CCN(C(=O)c1ccc(S(=O)(=O)N2CCCC2)cc1)c1nc2ccc(Br)cc2s1	2	3	-9	5	5	2	x	x
CCCc1cc(=O)oc2c3c(c4c(c12)OC(C)(C)C=C4)OC(C)C(C)C3O (configuration not stated)	-4	0	-8	0	-12	53*	47*	12	Apaf1 inh interf=>100
O=c1ccc2cc3c4c(c2o1)CCCN4CCC3	7	22	4	-4	-4	4	x	x
Cc1ccc(NC(=O)CN(C)C(=O)c2ccc3[nH]c4c(c3c2)CC(C)CC4)cc1 (configuration not stated)	-4	x	0	1	x	59*	45*	4	Apaf1 inh interf=>100
Clc1ccc(C2Nc3cccc4cccc(c34)N2)cc1Cl	-6	24	0	-18	-20	7	x	x
CCN(CC)c1ccc(NC(=O)C(C)C)cc1	3	6	0	9	2	-4	x	x
COc1cccc(/C=N/Nc2ccc([N+](=O)[O-])cc2)c1O	-7	-5	-5	-4	-7	13	x	x
CN(Cc1ccc(Cl)c(Cl)c1)C(=O)c1cccc(S(=O)(=O)N2CCN(Cc3ccccc3)CC2)c1	8	x	1	16	x	72*	49*	6	Apaf1 inh interf=>100
C#CCOc1ccc2c3c(c(=O)oc2c1)CCCC3	-5	-5	2	-11	-2	8	x	x
Cc1cc(C)c(S(=O)(=O)/N=C2\C=C(NS(=O)(=O)c3ccccc3)C(=O)c3ccccc32)c(C)c1	2	60*	5	-2	-2	64*	48*	-1	Apaf1 inh interf=>100
Cc1c(C(=O)Nc2ccc(S(=O)(=O)N(C)C3CCN(C)CC3)cc2)oc2ccccc12	-2	x	2	-1	x	53*	21	2
Cc1ccc(NC(=O)CN(C)CC(=O)N(CC(C)C)c2c(N)n(CC(C)C)c(=O)[nH]c2=O)c(C)c1	4	x	-2	7	x	-3	x	x
CCn1c2ccccc2c2nnc(SCC(=O)c3c(N)n(C)c(=O)n(C)c3=O)nc21	4	-1	-1	-11	1	54*	12	8
CCOC(=O)c1cnc2ccc(C)cc2c1Nc1ccc(N2CCOCC2)cc1	1	10	-1	0	-9	41*	37	9
CCOc1cc(/C=C/C(=O)Nc2ccc(C(=O)NCCN(CC)CC)cc2)ccc1OCC(C)C	-4	-17	7	-17	-7	47*	40	21
C#CCOCCOCCOCCNc1nc(N2CCN(C(=O)CCCCCCCCCCNC(=O)[C@@H](CCSC)n3cc(CCO)nn3)CC2)nc(N2CCN(C(=O)CCCCCCCCCCNC(=O)[C@H](CCC(=O)O)n3cc(CCCCCN)nn3)CC2)n1	0	-7	4	-12	6	62*	21	1
COc1ccc(S(=O)(=O)N2CCCCCC2)cc1C(=O)N(C)Cc1c(F)cccc1Cl	-5	x	-1	-2	x	43*	31	4
SMILES	procasp7 counter	GSTO1 counter	proCasp3 act	ZTA counter	EBNA-1 inh	Apaf-1 inh	Apaf-1 inh conf	Rh110 quench	others
CCCCCCCCCCCCCCCC[n+]1cccc(C(=O)N(CC)CC)c1	8	2	-2	-9	-1	74*	72*	20	Apaf1 inh interf=>100
Cc1ccc(S(=O)(=O)NCc2ccccc2)cc1C(=O)N1CCN(c2ccccc2)CC1	-2	x	-8	-19	x	58*	40	8
CCN(CC)CCNC(=O)c1ccc(NC(=O)C2CC(=O)N(CCc3ccc(OC)c(OC)c3)C2)cc1 (configuration not stated)	12	x	4	-1	x	47*	31	0
CC(=O)N(C)C1=C(O)c2ccccc2C(=O)C1=O	-12	4	0	14	6	40*	17	14
COc1ccc(C(=O)Nc2nc3c(s2)Cc2cc(OC)ccc2-3)cc1	-7	5	8	17	-7	97*	59*	4	Apaf1 inh interf=>100
CCC[C@@H](CN1CCC[C@H]1CN1C(N)=NC[C@@H]1Cc1ccccc1)N1C[C@@H](Cc2ccccc2)N(CCCC2CCCC2)C1=N	-1	x	-3	x	x	70*	13	4
COc1ccc(-c2nc3nc(C)c(Cc4ccccc4)c(=O)n3[nH]2)cc1	-7	-91	1	-1	0	49*	47*	1
COc1cc(-c2ccc(Nc3ccccc3C(=O)O)c(OC)c2)ccc1Nc1ccccc1C(=O)O	x	x	x	x	x	48*	49*	0	Apaf1 inh interf=>100
COC(=O)C1=C(C)N(Cc2ccccc2)C(=NCc2ccccc2)N[C@H]1c1cccc(F)c1	-4	2	0	-11	1	41*	18	10
Nc1ccccc1SC/C=C/CSc1ccccc1N	-11	8	1	-16	-9	12	x	x
N#Cc1ccc(CN2CCN(C(=O)CN3C(=O)NC4(CCCC4)C3=O)CC2)cc1	x	x	x	x	x	2	x	x
CCOCC(=O)N1CCC(Cc2ccccc2)CC1	-7	11	-5	-10	-2	16	x	x
COc1ccc(NC(=O)CCCn2c(=S)[nH]c3ccccc3c2=O)cc1	12	8	2	17	2	8	x	x
CCOc1ccc(Cl)cc1CNCCCSc1nc(C)cc(C)n1	-4	4	-4	2	2	-1	x	x
O=C1c2ccccc2-c2nnc(-c3ccc(F)cc3)cc21	6	10	3	8	5	78*	9	2
